Data on one compound can be found in paper PMC7346850 (ACS infectious diseases, 2020).

By EC50 is commonly meant the concentration at which the effect is half-maximal.

The subject of experiment [1] is HepG2 cells. In words: Cytotoxicity against HepG2. The class given is cell-based. The settings on record: Homo sapiens, HepG2, read-out: EC50 HepG2 cells.
The subject of experiment [2] is chloroquine-resistant P. falciparum Dd2 cells. Briefly: Antiplasmodial dose-response, cell-based SYBR Green I assay, Dd2. More on the design: species or system Plasmodium falciparum. An outline of the steps: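 Chloroquine-resistant P. falciparum Dd2 cultures were tested in dose–response with a cell-based SYBR Green I growth assay to obtain EC50. Each reported value comes from three independent experiments.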

“Also recorded” adds a separate entry of the source.

As for `COC(=O)[C@@H]1[C@H]2C[C@H]3c4[nH]c5ccccc5c4CCN3C[C@@H]2CC[C@@H]1O` [Y, yohimbine], the half-maximal effective concentration (EC50) in experiment [1] was greater than 100 µM; in experiment [2] (Plasmodium falciparum, DD2, read-out: EC50 Dd2 cells), 76.7 ± 0.74 µM. Besides, the “antiplasmodial activity (in words)” value in experiment [2] (P. falciparum Dd2 cells) is on record as “no antiplasmodial activities; also recorded: no antiplasmodial activity”.
